Results of several laboratories.
Lines come from different studies, so protocols differ.
Target: Serine/threonine-protein kinase NLK (NLK, Homo sapiens, UniProt Q9UBE8)
One construct used (Q9UBE8 1-527): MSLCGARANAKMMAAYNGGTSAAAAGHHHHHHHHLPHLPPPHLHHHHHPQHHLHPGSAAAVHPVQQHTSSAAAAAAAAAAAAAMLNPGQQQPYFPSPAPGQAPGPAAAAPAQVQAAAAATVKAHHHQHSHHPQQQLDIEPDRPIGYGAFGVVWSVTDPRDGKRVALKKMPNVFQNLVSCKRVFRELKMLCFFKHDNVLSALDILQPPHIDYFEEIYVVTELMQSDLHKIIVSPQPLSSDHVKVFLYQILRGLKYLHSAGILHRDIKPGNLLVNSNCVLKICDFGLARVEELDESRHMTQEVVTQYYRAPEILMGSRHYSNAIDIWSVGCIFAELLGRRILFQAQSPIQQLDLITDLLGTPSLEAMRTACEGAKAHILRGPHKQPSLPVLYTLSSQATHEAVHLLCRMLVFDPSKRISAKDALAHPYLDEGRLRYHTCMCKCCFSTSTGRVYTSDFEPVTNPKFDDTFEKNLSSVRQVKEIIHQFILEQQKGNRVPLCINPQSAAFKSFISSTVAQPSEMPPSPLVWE

Compound | observed | technique | concentration | remaining binding [%]
COc1ncc2cc3ccccc3nc2c1C#N | binding | competition with immobilised ligand | 5 µM | 100
CN(C)c1ncc(F)c(-c2cnn3ncccc23)n1 | binding | – | 1 µM | 74
FC(F)(F)Oc1cccc(-c2cnc3ccc(-c4ccncc4)nn23)c1 | cell-free assay | competition with immobilised ligand | 5 µM | 85
C=CC(=O)N1CCC(C(=O)NCC(=O)N2CCN(c3nc(-c4cnc(N)nc4C(F)F)nc(N4CCOCC4)n3)CC2)CC1 | binding | competition with immobilised ligand | 1 µM | 94
CCN1CCN(Cc2ccc(C(=O)Nc3ccc(C)c(Oc4ccc5c(c4)CC(=O)N5)c3)cc2C(F)(F)F)CC1 | binding | competition with immobilised ligand | 1 µM | 79
O=C(c1ccc(Nc2ncc(Cl)c(-c3cc4ccccc4s3)n2)cc1)N1CCC(N2CCCC2)CC1 | binding | competition with immobilised ligand | 1 µM | 72
C[C@H]1CCN(c2nccc(-c3cnn4ncccc34)n2)C1 | binding | – | 1 µM | 100
COc1cnc(Nc2cccc(S(N)(=O)=O)c2)nc1N1CCN(c2ccccc2)CC1 | binding | competition with immobilised ligand | 1 µM | 96
CO[C@@H](C)c1c(Nc2ccc([C@@H](N(C)C(=O)C3CCS(=O)(=O)CC3)C(F)(F)F)cc2)cnc2cc(Cl)nn12 | cell-free assay | competition with immobilised ligand | 1 µM | 84
Cc1cnc(Nc2ccc(C(=O)N3CCC(N4CCCC4)CC3)cc2)nc1-c1cc2ccccc2s1 | binding | competition with immobilised ligand | 1 µM | 69
O=C(Nc1c[nH]nc1C(=O)NC1CCNCC1)c1cc(F)cc(F)c1 | binding | competition with immobilised ligand | 1 µM | 90
CN([C@@H]1CCc2c(CC(=O)O)c3cc(S(C)(=O)=O)ccc3n2C1)S(=O)(=O)c1ccc(F)cc1 | cell-free assay | competition with immobilised ligand | 1 µM | 100
CC1CCCN1c1nccc(-c2cnn3ncccc23)n1 (stereo not shown) | binding | – | 1 µM | 78
COc1ccc2c(c1)O[C@@H](c1ccc(OC)c(OC)c1)C[C@H]2NC(=O)C1(c2ccc3c(c2)OC(F)(F)O3)CC1 | cell-free assay | competition with immobilised ligand | 1 µM | 100
Cc1cnn2ncc(-c3ccnc(N(C)C)n3)c2c1 | binding | – | 1 µM | 100
C[C@@H](c1ccc(-n2cnc3c(N)ncnc32)cc1)N1CCc2nn(C)c(Cc3ccccc3)c2C1=O | binding | competition with immobilised ligand | 0.1 µM | 80
CNC(=O)c1ccc(Nc2ncc(C(F)(F)F)c(NCc3nccnc3N(C)S(C)(=O)=O)n2)cc1 | cell-free assay | competition with immobilised ligand | 0.1 µM | 100
CN(C)c1nccc(-c2cnn3ncccc23)n1 | binding | – | 1 µM | 100
O=C(O)[C@@H]1[C@@H](Cn2nnc3ccccc3c2=O)CC[C@H]1C(=O)c1ccc(OCCC2CCOCC2)cc1 | cell-free assay | competition with immobilised ligand | 1 µM | 86
N[C@@H]1CCN(c2nccc(-c3cnn4ncccc34)n2)C1 | binding | – | 1 µM | 100
O=C(NCCCN1CCOCC1)c1ccc(Nc2ncc(Cl)c(-c3ccc(Cl)s3)n2)cc1 | binding | competition with immobilised ligand | 1 µM | 100
C[C@H](c1cccc(C#N)c1)n1cc(Cl)cc(C(N)=O)c1=N | cell-free assay | competition with immobilised ligand | 1 µM | 44
